According to ChEMBL document CHEMBL1275251, “Mutant selection window and characterization of allelic diversity for ciprofloxacin-resistant mutants of Rhodococcus equi” (Antimicrob Agents Chemother, 2010):
Values after ≈ are worked out from the molar mass of the structure shown. Active and inactive are the calls of the source. The calls are words filed in the database; no cut-off is given here.

Experiments:
Prescottella equi [1] = assay: Antibacterial activity against Rhodococcus equi ATCC 6939T harboring GyrA Ser83Ile mutation selected on 4 ug/ml of compound treated culture by broth microdilution method; format: functional, organism-based
Summary of the method: (§1)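 Mutants were selected by plating at least 1 × 10^10 cells, grown 48 h at 35°C in brain heart infusion broth, on ciprofloxacin-containing Columbia blood agar base for 4 days at 35°C. Each was confirmed by two passages at the selecting concentration and one drug-free passage. MIC was then read by broth microdilution in cation-supplemented Mueller-Hinton broth per CLSI M24-A. Each experiment was done twice.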

Prescottella equi [2] = assay: Antibacterial activity against Rhodococcus equi W5234 selected on 4 ug/ml of compound treated culture by broth microdilution method; format: functional; settings: Rhodococcus (subgen. Prescottella) equi; summary of the method: as §1
Prescottella equi [3] = assay: Antibacterial activity against Rhodococcus equi W5234 harboring GyrA Ser83Arg mutation selected on 6 ug/ml of compound treated culture by broth microdilution method; format: functional; settings: Rhodococcus (subgen. Prescottella) equi; summary of the method: as §1
Prescottella equi [4] = assay: Antibacterial activity against Rhodococcus equi ATCC 6939T harboring GyrA Asp87His mutation selected on 6 ug/ml of compound treated culture by broth microdilution method; format: functional; settings: Rhodococcus (subgen. Prescottella) equi; summary of the method: as §1
Prescottella equi [5] = assay: Antibacterial activity against Rhodococcus equi W5234 harboring GyrA Ser83Ile mutation selected on 8 ug/ml of compound treated culture by broth microdilution method; format: functional; settings: Rhodococcus (subgen. Prescottella) equi; summary of the method: as §1
Prescottella equi [6] = assay: Antibacterial activity against Rhodococcus equi W5234 harboring GyrA Ser83Ile mutation selected on 4 ug/ml of compound treated culture by broth microdilution method; format: functional; settings: Rhodococcus (subgen. Prescottella) equi; summary of the method: as §1
Prescottella equi [7] = assay: Antibacterial activity against Rhodococcus equi ATCC 6939T harboring GyrA Ser83Ile mutation selected on 16 ug/ml of compound treated culture by broth microdilution method; format: functional; settings: Rhodococcus (subgen. Prescottella) equi; summary of the method: as §1
Prescottella equi [8] = assay: Antibacterial activity against Rhodococcus equi W5234 harboring GyrA Asp87Asn mutation selected on 6 ug/ml of compound treated culture by broth microdilution method; format: functional, organism-based; summary of the method: as §1
Prescottella equi [9] = assay: Antibacterial activity against Rhodococcus equi W5234 selected on 8 ug/ml of compound treated culture by broth microdilution method; format: functional; settings: Rhodococcus (subgen. Prescottella) equi; summary of the method: as §1
Prescottella equi [10] = assay: Antibacterial activity against Rhodococcus equi ATCC 6939T harboring GyrA Asp87Gly mutation selected on 4 ug/ml of compound treated culture by broth microdilution method; format: functional; settings: Rhodococcus (subgen. Prescottella) equi; summary of the method: as §1
Prescottella equi [11] = assay: Antibacterial activity against Rhodococcus equi ATCC 6939T selected on 4 ug/ml of compound treated culture by broth microdilution method; format: functional; settings: Rhodococcus (subgen. Prescottella) equi; summary of the method: as §1
Prescottella equi [12] = assay: Antibacterial activity against Rhodococcus equi ATCC 6939T harboring GyrA Ser83Ile mutation selected on 12 ug/ml of compound treated culture by broth microdilution method; format: functional; settings: Rhodococcus (subgen. Prescottella) equi; summary of the method: as §1
Prescottella equi [13] = assay: Antibacterial activity against Rhodococcus equi W5234 harboring GyrA Asp87Asn mutation selected on 4 ug/ml of compound treated culture by broth microdilution method; format: functional; settings: Rhodococcus (subgen. Prescottella) equi; summary of the method: as §1
Prescottella equi [14] = assay: Antibacterial activity against Rhodococcus equi W5234 harboring GyrA Ser83Ile mutation selected on 12 ug/ml of compound treated culture by broth microdilution method; format: functional; settings: Rhodococcus (subgen. Prescottella) equi; summary of the method: as §1
Prescottella equi [15] = assay: Antibacterial activity against Rhodococcus equi ATCC 6939T harboring GyrA Asp87Asn mutation selected on 8 ug/ml of compound treated culture by broth microdilution method; format: functional; settings: Rhodococcus (subgen. Prescottella) equi; summary of the method: as §1
Prescottella equi [16] = assay: Antibacterial activity against Rhodococcus equi ATCC 6939T harboring GyrA Ser83Arg mutation selected on 12 ug/ml of compound treated culture by broth microdilution method; format: functional; settings: Rhodococcus (subgen. Prescottella) equi; summary of the method: as §1
Prescottella equi [17] = assay: Antibacterial activity against Rhodococcus equi W5234 harboring GyrA Ser83Ile mutation selected on 16 ug/ml of compound treated culture by broth microdilution method; format: functional, organism-based; summary of the method: as §1
Prescottella equi [18] = assay: Antibacterial activity against Rhodococcus equi ATCC 6939T harboring GyrA Ser83Arg mutation selected on 8 ug/ml of compound treated culture by broth microdilution method; format: functional; settings: Rhodococcus (subgen. Prescottella) equi; summary of the method: as §1
Prescottella equi [19] = assay: Antibacterial activity against Rhodococcus equi W5234 harboring GyrA Gly81Cys mutation selected on 4 ug/ml of compound treated culture by broth microdilution method; format: functional, organism-based; summary of the method: as §1
Prescottella equi [20] = assay: Antibacterial activity against Rhodococcus equi W5234 harboring GyrA Ser83Arg mutation selected on 16 ug/ml of compound treated culture by broth microdilution method; format: functional; settings: Rhodococcus (subgen. Prescottella) equi; summary of the method: as §1
Prescottella equi [21] = assay: Antibacterial activity against Rhodococcus equi W5234 harboring GyrA Asp87Gly mutation selected on 8 ug/ml of compound treated culture by broth microdilution method; format: functional, organism-based; summary of the method: as §1
Prescottella equi [22] = assay: Antibacterial activity against Rhodococcus equi W5234 harboring GyrA Ser83Arg mutation selected on 8 ug/ml of compound treated culture by broth microdilution method; format: functional; settings: Rhodococcus (subgen. Prescottella) equi; summary of the method: as §1
Prescottella equi [23] = assay: Antibacterial activity against Rhodococcus equi ATCC 6939T harboring GyrA Gly81Cys mutation selected on 4 ug/ml of compound treated culture by broth microdilution method; format: functional; settings: Rhodococcus (subgen. Prescottella) equi; summary of the method: as §1
Prescottella equi [24] = assay: Antibacterial activity against Rhodococcus equi W5234 harboring GyrA Ser83Arg mutation selected on 2 ug/ml of compound treated culture by broth microdilution method; format: functional; settings: Rhodococcus (subgen. Prescottella) equi; summary of the method: as §1
Prescottella equi [25] = assay: Antibacterial activity against Rhodococcus equi W5234 harboring GyrA Asp87Gly mutation selected on 4 ug/ml of compound treated culture by broth microdilution method; format: functional, organism-based; summary of the method: as §1

For `O=C(O)c1cn(C2CC2)c2cc(N3CCNCC3)c(F)cc2c1=O` [CIPROFLOXACIN], the MIC (Prescottella equi [1]) was “inactive”, the MIC (Prescottella equi [2]) was 8 µg/mL (≈ 24.1 µM) and the MIC (Prescottella equi [3]) was 32 µg/mL (≈ 96.6 µM). The MIC (Prescottella equi [4]) was 16 µg/mL (≈ 48.3 µM), the MIC (Prescottella equi [5]) was 32 µg/mL (≈ 96.6 µM) and the MIC (Prescottella equi [6]) was 32 µg/mL (≈ 96.6 µM). The MIC (Prescottella equi [7]) was 64 µg/mL (≈ 193 µM), the MIC (Prescottella equi [8]) was “inactive” and the MIC (Prescottella equi [9]) was 16 µg/mL (≈ 48.3 µM). It also gave an MIC (Prescottella equi [10]) of 8 µg/mL (≈ 24.1 µM), an MIC (Prescottella equi [11]) of 4 µg/mL (≈ 12.1 µM) and an MIC (Prescottella equi [12]) of 128 µg/mL (≈ 386 µM). It also gave an MIC (Prescottella equi [13]) of 16 µg/mL (≈ 48.3 µM), an MIC (Prescottella equi [14]) of 64 µg/mL (≈ 193 µM) and an MIC (Prescottella equi [15]) of 32 µg/mL (≈ 96.6 µM). The MIC (Prescottella equi [16]) was 128 µg/mL (≈ 386 µM), the MIC (Prescottella equi [17]) was “inactive” and the MIC (Prescottella equi [18]) was 64 µg/mL (≈ 193 µM). The MIC (Prescottella equi [19]) was “inactive”, the MIC (Prescottella equi [20]) was 64 µg/mL (≈ 193 µM) and the MIC (Prescottella equi [21]) was “inactive”. It also gave an MIC (Prescottella equi [22]) of 32 µg/mL (≈ 96.6 µM), an MIC (Prescottella equi [23]) of 8 µg/mL (≈ 24.1 µM) and an MIC (Prescottella equi [24]) of 8 µg/mL (≈ 24.1 µM). The MIC (Prescottella equi [25]) was “inactive”.
